Source: ChEMBL document CHEMBL3232791, “Synthesis and antibacterial evaluation of amino acid-antibiotic conjugates” (2014)

How the values were obtained:
Format in all cases: functional
[1] = tested on: Escherichia coli; experiment: Antibacterial activity against Escherichia coli DH5alpha assessed as growth inhibition at 100 ug/ml after 16 hrs by spectrophotometric method; details: DH5[alpha], read-out: GI
Summary of the method: (§1)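 Growth inhibition read as OD600 on 300 µL culture samples, with untreated control cultures taken as maximum growth. Percent inhibition = (OD600 control − OD600 treated) × 100 / OD600 control. Parent antibiotics and their conjugates were run in parallel at three concentrations per compound, in biological duplicate.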

[2] = tested on: Staphylococcus aureus; experiment: Antibacterial activity against Staphylococcus aureus RN4220 assessed as growth inhibition at 75 ug/ml after 16 hrs by spectrophotometric analysis; details: RN4220, 16 h, read-out: GI; summary of the method: as §1
[3] = tested on: Staphylococcus aureus; experiment: Antibacterial activity against Staphylococcus aureus RN4220 assessed as growth inhibition at 300 ug/ml after 16 hrs by spectrophotometric analysis; details: RN4220, 16 h, read-out: GI; summary of the method: as §1
[4] = tested on: Escherichia coli; experiment: Antibacterial activity against Escherichia coli DH5alpha assessed as growth inhibition at 75 ug/ml after 16 hrs by spectrophotometric method; details: DH5[alpha], read-out: GI; summary of the method: as §1
[5] = tested on: Staphylococcus aureus; experiment: Antibacterial activity against Staphylococcus aureus RN4220 assessed as growth inhibition at 150 ug/ml after 16 hrs by spectrophotometric analysis; details: RN4220, 16 h, read-out: GI; summary of the method: as §1
[6] = tested on: Escherichia coli; experiment: Antibacterial activity against Escherichia coli DH5alpha assessed as growth inhibition at 50 ug/ml after 16 hrs by spectrophotometric method; details: DH5[alpha], read-out: GI; summary of the method: as §1
[7] = tested on: Escherichia coli; experiment: Antibacterial activity against Escherichia coli DH5alpha assessed as growth inhibition at 40 ug/ml after 16 hrs by spectrophotometric method; details: DH5[alpha], read-out: GI; summary of the method: as §1
[8] = tested on: Staphylococcus aureus; experiment: Antibacterial activity against Staphylococcus aureus RN4220 assessed as growth inhibition at 240 ug/ml after 16 hrs by spectrophotometric analysis; details: RN4220, 16 h, read-out: GI; summary of the method: as §1
[9] = tested on: Staphylococcus aureus; experiment: Antibacterial activity against Staphylococcus aureus RN4220 assessed as growth inhibition at 60 ug/ml after 16 hrs by spectrophotometric analysis; details: RN4220, 16 h, read-out: GI; summary of the method: as §1
[10] = tested on: Staphylococcus aureus; experiment: Antibacterial activity against Staphylococcus aureus RN4220 assessed as growth inhibition at 120 ug/ml after 16 hrs by spectrophotometric analysis; details: RN4220, 16 h, read-out: GI; summary of the method: as §1
[11] = tested on: Pseudomonas aeruginosa; experiment: Antibacterial activity against Pseudomonas aeruginosa PAO1 assessed as growth inhibition at 20 ug/ml after 16 hrs by spectrophotometric analysis; details: PAO1, 16 h, read-out: GI; summary of the method: as §1
[12] = tested on: Staphylococcus aureus; experiment: Antibacterial activity against Staphylococcus aureus RN4220 assessed as growth inhibition at 30 ug/ml after 16 hrs by spectrophotometric analysis; details: RN4220, 16 h, read-out: GI; summary of the method: as §1
[13] = tested on: Bacillus subtilis; experiment: Antibacterial activity against Bacillus subtilis 168 assessed as growth inhibition at 10 ug/ml after 16 hrs by spectrophotometric analysis; details: subsp. subtilis str. 168, 16 h, read-out: GI; summary of the method: as §1
[14] = tested on: Escherichia coli; experiment: Antibacterial activity against Escherichia coli DH5alpha assessed as growth inhibition at 3 ug/ml after 16 hrs by spectrophotometric method; details: DH5[alpha], read-out: GI; summary of the method: as §1
[15] = tested on: Staphylococcus aureus; experiment: Antibacterial activity against Staphylococcus aureus RN4220 assessed as growth inhibition at 15 ug/ml after 16 hrs by spectrophotometric analysis; details: RN4220, 16 h, read-out: GI; summary of the method: as §1
[16] = tested on: Escherichia coli; experiment: Antibacterial activity against Escherichia coli DH5alpha assessed as growth inhibition at 1.5 ug/ml after 16 hrs by spectrophotometric method; details: DH5[alpha], read-out: GI; summary of the method: as §1
[17] = tested on: Escherichia coli; experiment: Antibacterial activity against Escherichia coli DH5alpha assessed as growth inhibition at 0.75 ug/ml after 16 hrs by spectrophotometric method; details: DH5[alpha], read-out: GI; summary of the method: as §1
[18] = tested on: Bacillus subtilis; experiment: Antibacterial activity against Bacillus subtilis 168 assessed as growth inhibition at 20 ug/ml after 16 hrs by spectrophotometric analysis; details: subsp. subtilis str. 168, 16 h, read-out: GI; summary of the method: as §1
[19] = tested on: Pseudomonas aeruginosa; experiment: Antibacterial activity against Pseudomonas aeruginosa PAO1 assessed as growth inhibition at 40 ug/ml after 16 hrs by spectrophotometric analysis; details: PAO1, 16 h, read-out: GI; summary of the method: as §1
[20] = tested on: Pseudomonas aeruginosa; experiment: Antibacterial activity against Pseudomonas aeruginosa PAO1 assessed as growth inhibition at 10 ug/ml after 16 hrs by spectrophotometric analysis; details: PAO1, 16 h, read-out: GI; summary of the method: as §1
[21] = tested on: Bacillus subtilis; experiment: Antibacterial activity against Bacillus subtilis 168 assessed as growth inhibition at 5 ug/ml after 16 hrs by spectrophotometric analysis; details: subsp. subtilis str. 168, 16 h, read-out: GI; summary of the method: as §1
[22] = tested on: Staphylococcus aureus; experiment: Antibacterial activity against Staphylococcus aureus RN4220 assessed as growth inhibition at 200 ug/ml after 16 hrs by spectrophotometric analysis; details: RN4220, 16 h, read-out: GI; summary of the method: as §1
[23] = tested on: Escherichia coli; experiment: Antibacterial activity against Escherichia coli DH5alpha assessed as growth inhibition at 10 ug/ml after 16 hrs by spectrophotometric method; details: DH5[alpha], read-out: GI; summary of the method: as §1
[24] = tested on: Bacillus subtilis; experiment: Antibacterial activity against Bacillus subtilis 168 assessed as growth inhibition at 40 ug/ml after 16 hrs by spectrophotometric analysis; details: subsp. subtilis str. 168, 16 h, read-out: GI; summary of the method: as §1
[25] = tested on: Staphylococcus aureus; experiment: Antibacterial activity against Staphylococcus aureus RN4220 assessed as growth inhibition at 100 ug/ml after 16 hrs by spectrophotometric analysis; details: RN4220, 16 h, read-out: GI; summary of the method: as §1
[26] = tested on: Staphylococcus aureus; experiment: Antibacterial activity against Staphylococcus aureus RN4220 assessed as growth inhibition at 50 ug/ml after 16 hrs by spectrophotometric analysis; details: RN4220, 16 h, read-out: GI; summary of the method: as §1
[27] = tested on: Escherichia coli; experiment: Antibacterial activity against Escherichia coli DH5alpha assessed as growth inhibition at 2.5 ug/ml after 16 hrs by spectrophotometric method; details: DH5[alpha], read-out: GI; summary of the method: as §1
[28] = tested on: Escherichia coli; experiment: Antibacterial activity against Escherichia coli DH5alpha assessed as growth inhibition at 5 ug/ml after 16 hrs by spectrophotometric method; details: DH5[alpha], read-out: GI; summary of the method: as §1

Cc1ncc([N+](=O)[O-])n1CCOC(=O)CNC(=O)OCc1ccccc1
inhibition of growth at 100 µg/mL [1]: 6.59%
inhibition of growth at 75 µg/mL [2]: 0.33%
inhibition of growth at 300 µg/mL [3]: 23.6%
inhibition of growth at 75 µg/mL [4]: 1.61%
inhibition of growth at 150 µg/mL [5]: 23.5%
inhibition of growth at 50 µg/mL [6]: 8.23%

Cc1ncc([N+](=O)[O-])n1CCOC(=O)[C@H](C)NC(=O)OCc1ccccc1
inhibition of growth at 100 µg/mL [1]: 8.28%
inhibition of growth at 75 µg/mL [2]: 8.86%
inhibition of growth at 300 µg/mL [3]: 45.9%
inhibition of growth at 75 µg/mL [4]: 3.79%
inhibition of growth at 150 µg/mL [5]: 22.5%
inhibition of growth at 50 µg/mL [6]: 2.22%

Cc1ncc([N+](=O)[O-])n1CCOC(=O)[C@@H](NC(=O)OCc1ccccc1)C(C)C
inhibition of growth at 100 µg/mL [1]: 4.47%
inhibition of growth at 75 µg/mL [2]: -7.76%
inhibition of growth at 300 µg/mL [3]: 13.7%
inhibition of growth at 75 µg/mL [4]: 3.26%
inhibition of growth at 150 µg/mL [5]: -7.76%
inhibition of growth at 50 µg/mL [6]: 3.28%

Cc1ncc([N+](=O)[O-])n1CCOC(=O)[C@H](Cc1ccccc1)NC(=O)OCc1ccccc1
inhibition of growth at 100 µg/mL [1]: 7.7%
inhibition of growth at 75 µg/mL [2]: -0.03%
inhibition of growth at 300 µg/mL [3]: 20.5%
inhibition of growth at 75 µg/mL [4]: 5.73%
inhibition of growth at 150 µg/mL [5]: 6.66%
inhibition of growth at 50 µg/mL [6]: 4.44%

Cc1ncc([N+](=O)[O-])n1CCOC(=O)[C@H](CCCCNC(=O)OCc1ccccc1)NC(=O)OCc1ccccc1
inhibition of growth at 100 µg/mL [1]: 70%
inhibition of growth at 75 µg/mL [2]: -2.96%
inhibition of growth at 300 µg/mL [3]: 68%
inhibition of growth at 75 µg/mL [4]: 62.5%
inhibition of growth at 150 µg/mL [5]: 22.3%
inhibition of growth at 50 µg/mL [6]: 51.9%

C[C@H](NC(=O)OCc1ccccc1)C(=O)Nc1ccc(S(=O)(=O)Nc2ncccn2)cc1
inhibition of growth at 40 µg/mL [7]: 2.13%
inhibition of growth at 240 µg/mL [8]: 1.07%
inhibition of growth at 75 µg/mL [4]: -0.65%
inhibition of growth at 60 µg/mL [9]: -9.96%
inhibition of growth at 120 µg/mL [10]: -9.38%
inhibition of growth at 50 µg/mL [6]: -0.61%

Cc1ncc([N+](=O)[O-])n1CCO [METRONIDAZOLE]
inhibition of growth at 100 µg/mL [1]: 15%
inhibition of growth at 75 µg/mL [2]: -14.3%
inhibition of growth at 300 µg/mL [3]: 16.4%
inhibition of growth at 75 µg/mL [4]: 8.2%
inhibition of growth at 150 µg/mL [5]: -9.9%
inhibition of growth at 50 µg/mL [6]: 6.64%

CCn1cc(C(=O)O)c(=O)c2cc(F)c(N3CCNCC3)cc21 [NORFLOXACIN]
inhibition of growth at 20 µg/mL [11]: 90.5%
inhibition of growth at 30 µg/mL [12]: 73.5%
inhibition of growth at 10 µg/mL [13]: 91.9%
inhibition of growth at 3 µg/mL [14]: 80.8%
inhibition of growth at 15 µg/mL [15]: 63.9%
inhibition of growth at 1.5 µg/mL [16]: 72.8%
inhibition of growth at 0.75 µg/mL [17]: 55.3%
inhibition of growth at 60 µg/mL [9]: 81%
inhibition of growth at 20 µg/mL [18]: 92.2%
inhibition of growth at 40 µg/mL [19]: 89.1%
inhibition of growth at 10 µg/mL [20]: 81.1%
inhibition of growth at 5 µg/mL [21]: 90.7%

CCn1cc(C(=O)O)c(=O)c2cnc(N3CCNCC3)nc21 [PIPEMIDIC ACID]
inhibition of growth at 10 µg/mL [13]: 18.2%
inhibition of growth at 200 µg/mL [22]: 61.8%
inhibition of growth at 10 µg/mL [23]: 7.89%
inhibition of growth at 40 µg/mL [24]: 79.8%
inhibition of growth at 100 µg/mL [25]: 44.4%
inhibition of growth at 50 µg/mL [26]: 26.2%
inhibition of growth at 20 µg/mL [18]: 26%
inhibition of growth at 2.5 µg/mL [27]: -13%
inhibition of growth at 5 µg/mL [28]: -9.68%
